In the library only some 1.5% were active in any assay of this set; here they are far more common.
MsrA act = bovine MsrA enzyme activators, primary screen, biochemical, absorbance, HTS. Methionine sulfoxide reductase A (Bos taurus). activation, % at 10.6 µM. actives 0.3% (n = 360,000). purified bovine MsrA, absorbance read-out; in the data active = activation above about 7.5%;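 also: 0% = vehicle and 100% = reference activator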
procasp7 counter = procaspase-7 activators, primary screen, counter-screen for procaspase-3 activator project, biochemical, absorbance, HTS, human; Caspase-7 (Homo sapiens), P55210; recombinant procaspase-7, Ac-DEVD-pNA absorbance 405 nm; D23A/D198A/D206A triple mutant, cannot self-cleave; scale: DMSO 0, 5 µM enzyme 100; activation, % at 8.5 µM; actives 0.093% (n = 330,000); AID 463210, 2010;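 active = percent activation above the screen-wide mean plus 3 SD, cut at about 25% in these data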
Target sequence (P55210 whole entry D23A/D198A/D206A): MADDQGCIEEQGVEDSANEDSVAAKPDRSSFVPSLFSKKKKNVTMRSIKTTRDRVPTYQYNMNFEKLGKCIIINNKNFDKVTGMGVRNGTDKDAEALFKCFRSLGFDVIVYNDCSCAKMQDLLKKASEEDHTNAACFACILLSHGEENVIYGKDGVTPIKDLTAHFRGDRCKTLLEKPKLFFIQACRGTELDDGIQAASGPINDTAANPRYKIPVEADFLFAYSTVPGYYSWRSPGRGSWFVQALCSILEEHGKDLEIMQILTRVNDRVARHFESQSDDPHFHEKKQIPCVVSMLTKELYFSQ
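Test system: Procaspase-7 triple mutant (PC-7 D3A). Also added: Ac-DEVD-pNA substrate, 400 µM as added. Schedule: 1 h enzyme–compound preincubation and 2 h substrate reaction, both 25 °C. Signal: p-Nitroaniline absorbance at 405 nm, read at 0 and 120 min. Control set: low DMSO alone, high DMSO plus 5 µM PC-7.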
MsrA inh = bovine MsrA enzyme inhibitors, primary screen, biochemical, absorbance, HTS; inhibition, % at 15.5 µM; AID 651718, 2012; actives 0.75% (n = 360,000); Methionine sulfoxide reductase A (Bos taurus); purified bovine MsrA, absorbance read-out; in the data active = inhibition above about 4.5%;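 also: 0% = vehicle wells with enzyme and 100% = reference inhibitor wells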
Tb MetRS inh = T. brucei MetRS inhibitors, primary screen, biochemical, luminescence; methionyl-tRNA synthetase (Trypanosoma brucei brucei); purified T. brucei MetRS, ATP depletion, Kinase-Glo luminescence; inhibition, % at 11.9 µM; actives 0.4% (n = 360,000); AID 624268, 2012;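 active = inhibition above a per-plate cutoff of the control wells' mean inhibition plus 3 SD, cut at about 5.5% in these data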;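 also: 0% = DMSO wells median and 100% = median of wells with control inhibitor compound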
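Dosing: 11.9 µM single point; system: parasite MetRS enzyme; technique: luminescence of leftover ATP; times: 15 min enzyme-compound preincubation, 2 h reaction, 10 min detection, 25 °C; replicates: each compound tested once; read-out basis: percent inhibition relative to median high and low control wells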
proCasp3 act = activators of human procaspase-3 D3A mutant, primary screen, biochemical, absorbance, PC-3 D3A mutant, single concentration; Caspase-3 (Homo sapiens), P42574; recombinant procaspase-3 D3A, Ac-DEVD-pNA absorbance 405 nm; activation, % at 8.5 µM; actives 0.11% (n = 330,000);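 active = activation above the mean of all tested compounds plus 3 SD, cut at about 21% in these data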;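 also: 0% = DMSO alone and 100% = DMSO wells spiked with extra 5 µM PC-3 D3A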
Target sequence (P42574 whole entry D9A/D28A/D175A): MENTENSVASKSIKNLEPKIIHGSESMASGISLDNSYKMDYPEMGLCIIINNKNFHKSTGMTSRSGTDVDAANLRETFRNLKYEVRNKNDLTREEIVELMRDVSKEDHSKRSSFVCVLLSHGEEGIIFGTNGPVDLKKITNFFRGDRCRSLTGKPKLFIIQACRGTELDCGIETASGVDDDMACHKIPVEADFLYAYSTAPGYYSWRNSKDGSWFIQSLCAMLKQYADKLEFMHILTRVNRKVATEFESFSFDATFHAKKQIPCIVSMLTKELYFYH
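Technique: 405 nm absorbance of p-nitroaniline, reads at 0 and 120 min; Test system: Procaspase-3 D3A mutant; Incubation: 1 h enzyme-compound preincubation, then 2 h substrate reaction, 25 °C; Repeats: singlicate, each compound tested once; Benchmarks: low control DMSO wells, high control DMSO plus 5 µM PC-3 D3A.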
PC3 D3A act = procaspase-3 activators, counter-screen for dual procaspase-3/7 activator project, biochemical, absorbance, PC-3 D3A mutant, human; shares compounds with procasp7 counter; recombinant PC-3 D3A, Ac-DEVD-pNA absorbance 405 nm; aspartates 9, 28, 175 changed to alanine; 100% = enzyme control; activation, % at 8.5 µM; 290 tested, under 10 active; AID 493114, 2011;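 active = mean percent activation across triplicates above a set limit taken from the earlier primary procaspase-3 screen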;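 also: 0% = DMSO wells and 100% = DMSO wells with 5 µM added PC-3 D3A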
Procasp7 act = activation of procaspase-7 enzyme – biochemical, absorbance, human, dual procaspase-3/-7 activator project, confirmation. activation, % at 8.5 µM. recombinant procaspase-7, Ac-DEVD-pNA absorbance 405 nm; D23A/D198A/D206A mutant that cannot self-cleave. shares compounds with procasp7 counter. 290 tested, under 10 active;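 active = mean activation above a set limit carried over from the earlier primary screen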;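 also: 0% = DMSO only and 100% = DMSO with added 5 µM PC-7 enzyme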
Active calls of the source: *; / = not tested or not shown.

SMILES	MsrA act	procasp7 counter	MsrA inh	Tb MetRS inh	proCasp3 act	PC3 D3A act	Procasp7 act
O=C(Nc1ccc(Cc2ccncc2)cc1)C1CCC(N2C(=O)C3C4C=CC(C5CC45)C3C2=O)CC1 (centres undefined)	-7	30*	-1	-2	-6	2	27*
COc1ccc(N(C(=O)c2ccncc2)S(=O)(=O)c2ccc3c4c(cccc24)C(=O)N3C)cc1	-2	32*	1	0	-4	-28	-34
Nc1ncnc2c1ncn2C1O[C@H](CO)[C@@H](O)[C@@H]1O (some centres undefined)	0	7	-1	1	-7	/	/
CN(C)c1nc(-c2ccccc2)c2cnn(Cc3ccccc3)c2n1	-3	34*	1	0	18	-29	-36
C[C@H]1CCCCO[C@@H](CN(C)CC2CC2)[C@@H](C)CN([C@@H](C)CO)C(=O)c2cc(NS(=O)(=O)c3ccccc3)ccc2O1	/	/	1	/	/	/	/
CC(C)OC(=O)CC(=O)CSc1nc2c(cc1C#N)CCCCCC2	-3	75*	1	-1	62*	-29	-27
Cc1cccc(C)c1NC(=O)C1(C)CSCC(=O)N1CCC(C)C (centres undefined)	/	/	-1	0	/	/	/
Cn1c(-c2ccncc2)nc2ccccc21	-2	-3	1	1	-2	/	/
C=CCNc1sc(C(=O)c2ccc(C)cc2)c(N)c1C#N	-3	-6	3	-1	-113	/	/
COCc1cc(C)nc2sc(C(=O)Nc3ccccc3Br)c(N)c12	-3	36*	0	0	6	-29	-35
COc1cc(/C=C/C(=O)Nc2nc3ccc(S(=O)(=O)N(C)C)cc3s2)cc(OC)c1OC	-6	35*	3	0	-18	-30	-35
CC(C)CN(CC(C)C)c1ccc(/C=N/n2cnnc2)cc1[N+](=O)[O-]	-5	11	1	0	-7	/	/
CCN(CC)c1ccc(/C=N/NC(=S)NCc2ccccc2)cc1	-3	43*	3	0	67*	-26	-29
C=CCNc1cccc2c1S(=O)(=O)N[C@H](C)CO2	/	/	0	/	/	/	/
Cc1c(CCC(=O)NC2CC2)c(=O)oc2c(C)c(O)ccc12	-3	27*	/	0	28*	-30	-36
COc1ccc(-c2c(C#Cc3ccsc3)c3cc(-c4cccc5[nH]ccc45)ccc3n2C)cc1	-7	-13	1	0	-6	/	/
Cc1cc(C)cc(NC(=O)CSc2nc3ccccc3nc2N2CCCC2)c1	0	39*	0	0	7	-29	-34
Cc1ccccc1N(C(=O)c1snc(C(N)=O)c1N)C(C(=O)NCc1ccccc1)c1ccc(O)cc1 (centres undefined)	0	40*	-1	0	-98	-28	-35
COCCn1c(=NC(=O)c2cc(Cl)sc2Cl)sc2cc(S(N)(=O)=O)ccc21	-6	-2	0	-2	2	/	/
Cc1c(CC(=O)N2CCN(C(=O)C3COc4ccccc4O3)CC2)c(=O)oc2c(C)c(O)ccc12 (centres undefined)	-6	26*	2	0	27*	-29	-35
COc1ccc(C2CC(c3cccc(C(F)(F)F)c3)=NN2c2ccc(S(N)(=O)=O)cc2)cc1 (centres undefined)	-2	53*	0	0	44*	-30	-35
c1ccc(Cn2c(-c3ccco3)nc3nc4ccccc4nc32)cc1	-2	46*	2	-1	12	-31	-36
COc1ccc(C2CC(c3ccccc3)=NN2c2ccc(C(N)=O)cc2)cc1 (centres undefined)	-3	38*	2	0	30*	-29	-36
COC(=O)c1ccc(N=NN2CCCCCC2)cc1	-12	0	4	-1	4	/	/
COc1ccc2c(-c3ccc(SC)cc3)c(-c3ccc(S(C)(=O)=O)cc3)sc2c1	-6	55*	4	0	43*	-28	-34
SMILES	MsrA act	procasp7 counter	MsrA inh	Tb MetRS inh	proCasp3 act	PC3 D3A act	Procasp7 act
COc1ccc(C2CC(c3ccccc3Cl)=NN2c2ccc(S(N)(=O)=O)cc2)cc1 (centres undefined)	-3	47*	4	0	27*	-29	-34
COc1cc(C(=O)C(=O)N2CCN(c3ccccc3)CC2)cc(OC)c1OC	/	/	1	0	/	/	/
COc1ccc(-c2cc(C(=O)OCC(=O)NC(C)C)c3ccccc3n2)cc1	-2	27*	0	0	38*	-17	-12
OC[C@@H]1[C@@H](c2ccccc2)C(c2ccc(F)cc2)=NN1c1ccccc1	1	29*	/	0	16	-29	-35
CCOC(=O)C1=C(C)NC2=C(C(=O)CCC2)C1c1cccs1 (centres undefined)	-4	0	3	-1	-12	/	/
CC(C)c1ccc(Oc2cccc3c2S(=O)(=O)N([C@H](C)c2ccccc2)C[C@@H](COCc2ccccc2)O3)cc1	/	/	0	/	/	/	/
O=C(CSc1nc2ccccc2nc1N1CCCC1)Nc1ccc(F)cc1	-2	41*	1	1	2	-30	-34
Nc1ccccc1-c1nc2ccccc2c(=O)o1	-2	34*	0	-1	27*	-30	-36
c1ccc2[nH]c(N3CCOCC3)nc2c1	-7	7	-1	-1	-1	/	/
CCOc1c(Cl)cc(CNc2ccc(S(N)(=O)=O)cc2)cc1OC	-8	11	-2	-1	9	/	/
O=C(NCc1cccc(C(F)(F)F)c1)c1c[nH]c(=O)s1	-9	/	0	1	/	/	/
CCOc1ccc2nc(-c3cc(NC(C)=O)ccc3O)sc2c1	-1	31*	2	0	5	2	-1
CCOP(=O)(OCC)c1nc(-c2cccc3ccccc23)oc1NCc1ccc(OC)cc1	-1	61*	0	0	36*	-29	-36

Screens as filed in PubChem BioAssay.
